Assay results pooled from the literature.
Lines come from different studies, so protocols differ.
Target: Cyclin-G-associated kinase (GAK, Homo sapiens, UniProt O14976)
One construct used (O14976 1-1311): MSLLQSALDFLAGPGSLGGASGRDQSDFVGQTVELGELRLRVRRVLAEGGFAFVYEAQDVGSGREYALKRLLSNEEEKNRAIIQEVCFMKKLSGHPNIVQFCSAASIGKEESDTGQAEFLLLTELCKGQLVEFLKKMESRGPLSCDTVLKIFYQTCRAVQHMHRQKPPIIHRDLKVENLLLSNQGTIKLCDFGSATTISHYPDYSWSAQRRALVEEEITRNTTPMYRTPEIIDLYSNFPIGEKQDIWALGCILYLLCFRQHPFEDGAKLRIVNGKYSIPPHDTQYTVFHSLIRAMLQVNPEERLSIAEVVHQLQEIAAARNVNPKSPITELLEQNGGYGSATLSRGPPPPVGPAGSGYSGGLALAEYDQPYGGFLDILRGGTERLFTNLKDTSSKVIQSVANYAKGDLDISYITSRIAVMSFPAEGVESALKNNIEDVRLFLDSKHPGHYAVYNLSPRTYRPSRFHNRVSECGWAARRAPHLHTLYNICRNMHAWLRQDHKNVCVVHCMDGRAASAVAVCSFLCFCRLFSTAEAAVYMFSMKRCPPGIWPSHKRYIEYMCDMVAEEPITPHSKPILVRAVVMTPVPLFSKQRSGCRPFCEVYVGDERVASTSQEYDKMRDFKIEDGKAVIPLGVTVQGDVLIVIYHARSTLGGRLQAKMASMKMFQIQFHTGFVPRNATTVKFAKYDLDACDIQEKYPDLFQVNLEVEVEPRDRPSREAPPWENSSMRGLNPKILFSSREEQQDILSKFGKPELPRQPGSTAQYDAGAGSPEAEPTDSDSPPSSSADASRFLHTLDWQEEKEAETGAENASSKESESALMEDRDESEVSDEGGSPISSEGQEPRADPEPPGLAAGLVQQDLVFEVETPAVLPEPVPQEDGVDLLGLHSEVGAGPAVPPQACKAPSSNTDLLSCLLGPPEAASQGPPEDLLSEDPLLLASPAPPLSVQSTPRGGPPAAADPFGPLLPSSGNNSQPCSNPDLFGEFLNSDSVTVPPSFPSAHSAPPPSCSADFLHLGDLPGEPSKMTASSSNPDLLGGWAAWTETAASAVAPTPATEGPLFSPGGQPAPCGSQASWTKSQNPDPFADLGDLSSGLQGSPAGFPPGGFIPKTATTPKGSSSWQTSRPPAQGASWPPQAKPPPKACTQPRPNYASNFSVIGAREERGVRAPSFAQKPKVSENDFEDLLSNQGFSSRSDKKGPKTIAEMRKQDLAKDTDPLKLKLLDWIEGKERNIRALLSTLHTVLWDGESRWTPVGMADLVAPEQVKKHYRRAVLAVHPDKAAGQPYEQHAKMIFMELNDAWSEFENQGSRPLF

c1cnn2ncc(-c3ccnc(N4CCC45COC5)n3)c2c1  remaining binding (binding; 1 µM): 56%
N#CC1(c2ccccn2)CCN(Cc2cc(C(=O)N3CCCC3)c(=O)n3ccccc23)CC1  remaining binding (cell-free assay; competition with immobilised ligand; 1 µM): 100%
COc1ncc2cc3ccccc3nc2c1C#N  remaining binding (cell-free assay; competition with immobilised ligand; 5 µM): 87%
C[C@@H](c1cccc(C#N)c1)n1cc(Cl)cc(C(N)=O)c1=N  remaining binding (cell-free assay; competition with immobilised ligand; 1 µM): 100%
FC(F)(F)Oc1cccc(-c2cnc3ccc(-c4ccncc4)nn23)c1  remaining binding (cell-free assay; competition with immobilised ligand; 5 µM): 9.7%
C[C@H](c1ccc(F)cc1)N(Cc1cccc(C(=O)O)c1)C(=O)c1cnc2ccccc2c1  remaining binding (cell-free assay; competition with immobilised ligand; 1 µM): 98%
CN(C)c1ncc(F)c(-c2cnn3ncccc23)n1  remaining binding (binding; 1 µM): 100%
CN1CCN(c2cnc3c(C4CCN(C(=O)c5ccc(OC(F)(F)F)cc5N)CC4)ncnc3c2)CC1  remaining binding (cell-free assay; competition with immobilised ligand; 1 µM): 100%
C[C@@H](c1ccc(-n2cnc3c(N)ncnc32)cc1)N1CCc2nn(C)c(Cc3ccccc3)c2C1=O  remaining binding (binding; competition with immobilised ligand; 0.1 µM): 99%
CCS(=O)(=O)c1cc2cc(C[C@](O)(CC(C)(C)c3ccc(F)cc3C(N)=O)C(F)(F)F)[nH]c2cn1  remaining binding (cell-free assay; competition with immobilised ligand; 1 µM): 100%
Nc1ncc2c(n1)-c1c([nH]c3ccc(C#CC4CC4)cc13)CCCC2  remaining binding (binding; competition with immobilised ligand; 1 µM): 88%
COc1cnc(Nc2cccc(S(N)(=O)=O)c2)nc1N1CCN(c2ccccc2)C(=O)C1  remaining binding (binding; competition with immobilised ligand; 1 µM): 57%
Cc1cnc(Nc2ccc(C(=O)N3CCC(N4CCCC4)CC3)cc2)nc1-c1cc2ccccc2s1  remaining binding (binding; competition with immobilised ligand; 1 µM): 8.2%
CC(C)(O)c1cncc(-c2nc3ccc(F)cc3n2C2CC2)c1  remaining binding (cell-free assay; competition with immobilised ligand; 1 µM): 100%
CN(c1nccc(-c2cnn3ncccc23)n1)C1CC1  remaining binding (binding; 1 µM): 100%
Cn1nc(C(=O)NCc2ccc(C(=O)O)cc2)cc1-c1ccc2[nH]ccc2c1  remaining binding (cell-free assay; competition with immobilised ligand; 0.1 µM): 90%
COc1ccnn2ncc(-c3ccnc(N(C)C)n3)c12  remaining binding (binding; 1 µM): 73%
O=C(NCCCN1CCOCC1)c1ccc(Nc2nccc(-c3cc4ccccc4s3)n2)cc1  remaining binding (binding; competition with immobilised ligand; 1 µM): 21%
CN(CCCC(F)(F)F)c1nccc(-c2cnn3ncccc23)n1  remaining binding (binding; 1 µM): 100%
O=C(Nc1c[nH]nc1C(=O)NC1CCNCC1)c1cc(F)cc(F)c1  remaining binding (binding; competition with immobilised ligand; 1 µM): 90%
C[C@@H]1CCN(c2nccc(-c3cnn4ncccc34)n2)C1  remaining binding (binding; 1 µM): 40%
O=C(c1ccc(Nc2ncc(Cl)c(-c3ccc(Cl)s3)n2)cc1)N1CCC(N2CCCC2)CC1  remaining binding (binding; competition with immobilised ligand; 1 µM): 23%
